Here are results for six molecules from ChEMBL document CHEMBL1134834, “Quinoxalinylethylpyridylthioureas (QXPTs) as potent non-nucleoside HIV-1 reverse transcriptase (RT) inhibitors. Further SAR studies and identification of a novel orally bioavailable hydrazine-based antiviral agent” (J Med Chem, 2001).

The target in experiment [1] is Human immunodeficiency virus type 1 reverse transcriptase (Human immunodeficiency virus 1, UniProt Q72547, Y181I). In words: Inhibition of HIV-1 Mutant HIV-1 RT enzymes containing the single amino acid substitution Y181I.
Experiment [2] concerns the target Human immunodeficiency virus type 1 reverse transcriptase (Human immunodeficiency virus 1, UniProt Q72547, Y188L). In words: Inhibition of HIV-1 Mutant HIV-1 RT enzymes containing the single amino acid substitution Y188L.
Experiment [3] concerns the target Human immunodeficiency virus type 1 reverse transcriptase (Human immunodeficiency virus 1, UniProt Q72547, V106A). Description: Inhibition of HIV-1 Mutant HIV-1 RT enzymes containing the single amino acid substitution V106A.
Experiment [4] concerns the target T1, Human immunodeficiency virus type 1 reverse transcriptase (Human immunodeficiency virus 1, UniProt Q72547). In words: Inhibition of HIV-1 Mutant HIV-1 RT enzymes containing the single amino acid substitution […].
Experiment [5] concerns the target T1, Human immunodeficiency virus type 1 reverse transcriptase. In words: Inhibition of HIV-1 wild-type RT.
Experiment [6] deals with Human immunodeficiency virus type 1 reverse transcriptase (Human immunodeficiency virus 1, UniProt Q72547, K103N). In words: Inhibition of HIV-1 Mutant HIV-1 RT enzymes containing the single amino acid substitution K103N.
A short description of experiment [7]: Selectivity index was determined in C8166 cells. The class given is functional. A digest of the protocol: (§1)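 C8166 CD4+ T-cell line (HTLV-I genome, only tat expressed) acutely infected with lymphocytotropic HIV-1 IIIB. […] Read-out is HIV-p24 antigen in supernatants. AZT positive control was run at the same time. SI = IC50/EC50.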
Experiment [8] relates to C8166. Description: (§2) Concentration which results in 50% survival of uninfected untreated control C8166 cells (cytotoxicity of the compound). Format: cell-based. To be noted: Homo sapiens. A digest of the protocol:
(§3)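 Toxicity in uninfected C8166 cells by MTT reduction to formazan, read spectrophotometrically.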

The subject of experiment [9] is Human immunodeficiency virus 1. In words: Concentration which produces a 50% survival of HIV-1 infected cells relative to uninfected control C8166 cells. To be noted: Human immunodeficiency virus 1, C8166. The class given is functional, organism-based.
For experiment [10], the system named is C8166. In words: Synergistic antiviral activity with AZT (DDI), against HIV-IIIB in C8166 cells. The class given is functional, cell-based. Particulars: Homo sapiens. A digest of the protocol:
(§4)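 C8166 cells infected with HIV-IIIB and treated with compound combined with AZT (or DDI). Combination index calculated by the Chou-Talalay multiple drug effect analysis under both mutually exclusive and mutually nonexclusive assumptions.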

Experiment [11] concerns CEM-SS. Description: Concentration which produces a 50% survival of HIV-1 infected cells relative to uninfected control CEM-SS cells (in vitro anti-HIV activity). The class given is functional, cell-based. Particulars: Homo sapiens. A digest of the protocol: (§5)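 CEM-SS T4 lymphocytes infected with wild-type HIV-1. Protection from virus-induced cell death is scored against an AZT-treated positive control run under identical conditions. […] SI = IC50/EC50.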

Experiment [12] deals with C8166. In words: Antiviral activity alone against HIV-IIIB in C8166 cells. Format: functional, cell-based. To be noted: Homo sapiens. A digest of the protocol:
as §1

In experiment [13] the test system is CEM-SS. In words: Concentration which results in 50% survival of uninfected untreated control CEM-SS cells (cytotoxicity of the compound). The class given is functional, cell-based. To be noted: Homo sapiens, read-out: IC50 (the source's name).
Experiment [14] concerns C8166. The description is as §2. Format: functional, cell-based. Particulars: Homo sapiens. A digest of the protocol: as §3
The next experiment concerns Daudi. Description: Cytotoxicity on Daudi Human(DH) cell line (O.D.=0.129+/-0.018). Format: functional. To be noted: read-out: TC50 (the source's name).
Experiment [15] in a line: Selectivity index was determined in CEM-SS cells. The class given is functional. A digest of the protocol: as §5
A further experiment relates to NIH3T3. Description: Cytotoxicity on 3T3 fibroblasts (3T3F) murine cell line (O.D.=0.131+/-0.014). Format: functional. Particulars: Mus musculus, read-out: TC50 (the source's name).
The subject of experiment [16] is C8166. In words: Synergistic antiviral activity of AZT (DDI) with the compound, against HIV-IIIB in C8166 cells. To be noted: Homo sapiens. Format: functional, cell-based. A digest of the protocol: as §4
The species entered for a further experiment is Mus musculus. In words: Cytotoxicity on NSO murine cell line (O.D.=0.125+/-0.015). Format: functional. To be noted: read-out: TC50 (the source's name).
The nature of experiment [17]: Cytotoxicity on normal human lymphocytes(HL) (O.D.=0.114+/-0.01). The class given is functional. To be noted: read-out: TC50 (the source's name).

Usually Ki stands for the dissociation constant of the complex between target and ligand, obtained from inhibition or displacement. On to `O=c1n(CCNC(=S)Nc2ccc(Br)cn2)c2ccccc2c2ccnn12`, for which the Ki in experiment [1] was determined as 520 nM; in [2], 400 nM; in experiment [3] it was 330 nM; in experiment [4] it was 100 nM; in experiment [5] it was 15 nM; in [6], 21 nM.

In [5], `S=C(NNc1nc2ccccc2n2cccc12)Nc1ccc(Br)cn1` came in with a Ki of 1900 nM.

`O=C(NNc1nc2ccccc2n2cccc12)c1ccccn1` showed a Ki in experiment [5] of 4000 nM.

In general, IC50 refers to the concentration needed to halve the response being measured. A high value points to a need for much substance. As usually defined, the EC50 is the concentration needed to bring the measured effect to its halfway point. Turning to `CC(C)=CCN1Cc2c(Cl)ccc3[nH]c(=S)n(c23)C[C@@H]1C` [TIVIRAPINE], the SI in [7] turned out to be 1670. The same molecule came in with an IC50 in the experiment with C8166 [8] of 50000 nM. For the same molecule, a half-maximal response in experiment [9] (EC50) required 30 nM.

As for `O=c1c2nccn2c2ccccc2n1CCNC(=S)Nc1ccc(Br)cn1`, the Ki in experiment [1] amounted to 1400 nM; in [2] it was 5000 nM; in experiment [3], 350 nM; in [4] it was 1000 nM; in experiment [5], 250 nM; in experiment [6] it was 240 nM. In addition, the EC50 with C8166 [10] worked out at 460 nM; with CEM-SS [11] it was 13 nM; in the experiment on C8166 [12], 588 nM; in experiment [9], 320 nM; with C8166 [16] it was 66 nM. The CC50 in the experiment with CEM-SS [13] is over 2000 nM; in the experiment on Daudi, 680000 nM; in the experiment on NIH3T3, 690000 nM; in the experiment listed under Mus musculus, 680000 nM; in experiment [17], 670000 nM. This molecule also yielded an IC50 with C8166 [14] of 88000 nM. The values for the SI in experiment [7] and in experiment [15] were 275 and over 150, respectively.

Turning to `Cc1cc2nc(OCCNC(=S)Nc3ccc(Br)cn3)c3cccn3c2cc1C`, the Ki was found to be 660 nM in experiment [1]; 1500 nM in experiment [2]; 150 nM in [3]; 500 nM in [4]; 220 nM in [5]; 450 nM in [6].
